{"source": "ChEMBL document CHEMBL1123566", "about": "“Synthesis and cardiac electrophysiological activity of 2- and 3-[(substituted phenyl)alkyl]quinuclidines. Structure-activity relationships” (1987)", "key": {"Canis familiaris [1]": {"organism": "Canis familiaris", "test": "(§1) In vitro electrophysiological activity in canine cardiac occurred is 100 uM", "type": "functional, Canis lupus familiaris, Heart"}, "Canis familiaris [2]": {"organism": "Canis familiaris", "test": "In vitro electrophysiological evaluation in canine cardiac Purkinje fibres reported as % change for action potential duration at a concentration of 10 uM", "type": "functional, Canis lupus familiaris, Purkinje fiber", "summary_of_the_method": "(§2)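 Canine cardiac Purkinje fibres, intracellular microelectrode recording, paced at a basic cycle length of 1 s. APD95 and Vmax read simultaneously. Compound: 10 mM stock in deionized water, diluted into Tyrode's solution, tested over the stated concentration range. Each fibre used once as its own control. Result is % change from control, given at 10 µM or as the maximum with its concentration. M = <10% decrease or an increase in Vmax.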"}, "Canis familiaris [3]": {"organism": "Canis familiaris", "test": "In vitro electrophysiological evaluation in canine cardiac ventricular muscle reported as maximum % change for functional refractory period (FRP) at 0.1-100 uM concentration range; concentration at which it occurred is 100 uM", "parameters": "species or system Canis lupus familiaris, Muscle tissue", "summary_of_the_method": "(§3)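 Canine right ventricle and papillary muscle strips in oxygenated Tyrode's solution, fitted with stimulating and recording electrodes. The extra-stimulus conduction-interval method was adapted for in vitro use. FRP and CT were read from a conduction-interval curve before and after various compound concentrations, and expressed as percent change from control. Compounds were taken from 10 mM deionized-water stock into Tyrode's. Each strip was used once as its own control.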"}, "Canis familiaris [4]": {"organism": "Canis familiaris", "test": "as §1", "type": "functional, Canis lupus familiaris, Heart", "remark": "listed apart in the source"}, "Canis familiaris [5]": {"organism": "Canis familiaris", "test": "(§4) In vitro electrophysiological evaluation in canine cardiac occurred is 100 uM", "type": "functional", "conditions": "Canis lupus familiaris; Heart"}, "Canis familiaris [6]": {"organism": "Canis familiaris", "test": "In vitro electrophysiological evaluation in canine cardiac Purkinje fibres reported as percent change Vmax at 10 uM at concentration range of 0.1-100 uM; Minimal (<10% decrease or increase in V max).", "type": "functional, organism-based", "conditions": "Canis lupus familiaris, Purkinje fiber", "summary_of_the_method": "as §2"}, "Canis familiaris [7]": {"organism": "Canis familiaris", "test": "In vitro electrophysiological evaluation in canine cardiac Purkinje fibres reported as maximum percent change Vmax concentration range of 1-100 uM; Minimal (<10% decrease or increase in V max).", "type": "functional", "conditions": "Canis lupus familiaris; Purkinje fiber", "summary_of_the_method": "as §2"}, "Canis familiaris [8]": {"organism": "Canis familiaris", "test": "In vitro electrophysiological evaluation in canine cardiac Purkinje fibres reported as % change for action potential duration at 10 uM at 1-100 uM concentration range", "type": "functional, Canis lupus familiaris, Purkinje fiber", "summary_of_the_method": "as §2"}, "Canis familiaris [9]": {"organism": "Canis familiaris", "test": "In vitro electrophysiological evaluation in canine cardiac ventricular muscle reported as % change for conduction time(CT) at 10 uM at 0.1-100 uM concentration range; Minimal (<10% decrease or increase in CT).", "type": "functional, Canis lupus familiaris, Muscle tissue"}, "Canis familiaris [10]": {"organism": "Canis familiaris", "test": "In vitro electrophysiological evaluation in canine cardiac ventricular muscle reported as maximum % change for conduction time(CT) at 0.1-100 uM concentration range; Minimal (<10% decrease or increase in CT).", "type": "functional, Canis lupus familiaris, Muscle tissue", "summary_of_the_method": "as §3"}, "Canis familiaris [11]": {"organism": "Canis familiaris", "test": "In vitro electrophysiological evaluation in canine cardiac ventricular muscle reported as maximum % change for functional refractory period (FRP) at 0.1-100 uM concentration range; concentration at which it occurred is 10 uM", "parameters": "species or system Canis lupus familiaris, Muscle tissue", "summary_of_the_method": "as §3"}, "Canis familiaris [12]": {"organism": "Canis familiaris", "test": "as §4", "type": "functional", "conditions": "Canis lupus familiaris; Heart", "remark": "listed apart in the source"}, "Canis familiaris [13]": {"organism": "Canis familiaris", "test": "In vitro electrophysiological evaluation in canine cardiac Purkinje fibres reported as percent change Vmax at 10 uM at concentration range of 0.1-100 uM.", "type": "functional, organism-based", "conditions": "Canis lupus familiaris, Purkinje fiber", "summary_of_the_method": "as §2"}, "Canis familiaris [14]": {"organism": "Canis familiaris", "test": "In vitro electrophysiological evaluation in canine cardiac Purkinje fibres reported as % change for action potential duration at 10 uM at 0.1-100 uM concentration range", "type": "functional, Canis lupus familiaris, Purkinje fiber", "summary_of_the_method": "as §2"}, "Canis familiaris [15]": {"organism": "Canis familiaris", "test": "In vitro electrophysiological activity in canine cardiac occurred is 10 uM", "type": "functional, Canis lupus familiaris, Heart"}, "Canis familiaris [16]": {"organism": "Canis familiaris", "test": "In vitro electrophysiological evaluation in canine cardiac ventricular muscle reported as % change for the functional refractory period (FRP) at 10 uM at concentration range of 0.1-100 uM", "parameters": "species or system Canis lupus familiaris, Muscle tissue", "summary_of_the_method": "as §3"}, "Canis familiaris [17]": {"organism": "Canis familiaris", "test": "In vitro electrophysiological activity in canine cardiac Purkinje fibres given as maximum % change for action potential duration at 0.1-100 uM concentration", "type": "functional, Canis lupus familiaris, Purkinje fiber", "summary_of_the_method": "(§5)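 Canine cardiac Purkinje fibres, intracellular recording at 1 s basic cycle length, over cumulative concentration ranges. Compound 10 mM stock in deionized water diluted into Tyrode's. Each fibre used once as its own control. Value is the maximum % change from control in APD at 95% repolarization, with the concentration where it occurred; both values given if a biphasic response (>20% reversal) occurred.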"}, "Canis familiaris [18]": {"organism": "Canis familiaris", "test": "In vitro electrophysiological evaluation in canine cardiac Purkinje fibres reported as percent change Vmax concentration range of 0.1-10 uM; Minimal (<IO%increase or a decrease in CT)", "type": "functional", "conditions": "Canis lupus familiaris; Purkinje fiber", "summary_of_the_method": "as §2"}, "Canis familiaris [19]": {"organism": "Canis familiaris", "test": "In vitro electrophysiological evaluation in canine cardiac Purkinje fibres reported as % change for action potential duration at 0.1-10 uM concentration range", "type": "functional, Canis lupus familiaris, Purkinje fiber", "summary_of_the_method": "as §2"}, "Canis familiaris [20]": {"organism": "Canis familiaris", "test": "In vitro electrophysiological evaluation in canine cardiac Purkinje fibres reported as maximum percent change Vmax concentration range of 0.1-100 uM", "type": "functional", "conditions": "Canis lupus familiaris; Purkinje fiber", "summary_of_the_method": "as §2"}, "Canis familiaris [21]": {"organism": "Canis familiaris", "test": "In vitro electrophysiological evaluation in canine cardiac Purkinje fibres reported as percent change Vmax concentration range of 0.1-100 uM; Minimal (<IO%increase or a decrease in CT)", "type": "functional", "conditions": "Canis lupus familiaris; Purkinje fiber", "summary_of_the_method": "as §2"}, "Canis familiaris [22]": {"organism": "Canis familiaris", "test": "In vitro electrophysiological evaluation in canine cardiac Purkinje fibres reported as maximum percent change Vmax concentration range of 0.1-10 uM; Minimal (<IO%increase or a decrease in CT)", "type": "functional", "conditions": "Canis lupus familiaris; Purkinje fiber", "summary_of_the_method": "as §2"}, "Canis familiaris [23]": {"organism": "Canis familiaris", "test": "In vitro electrophysiological activity in canine cardiac Purkinje fibres given as maximum % change for action potential duration at 0.1-10 uM concentration", "type": "functional, Canis lupus familiaris, Purkinje fiber", "summary_of_the_method": "as §5"}, "Canis familiaris [24]": {"organism": "Canis familiaris", "test": "In vitro electrophysiological evaluation in canine cardiac Purkinje fibres reported as % change for action potential duration at 0.1-100 uM concentration range", "type": "functional, Canis lupus familiaris, Purkinje fiber", "summary_of_the_method": "as §2"}}, "note": "Values joined by “and” are separate entries in the source; they are usually repeats but may differ in a detail not shown here. Identical values can stand only once.", "data": [{"molecule": "CS(=O)(=O)Nc1cc(C(=O)CCC2C(=O)C3CCN2CC3)ccc1Cl.Cl", "note": "(stereo not given)", "values": [{"measurement": "APD95", "setting": "Canis familiaris [1]", "result": 17, "unit": "%"}, {"measurement": "APD95", "setting": "Canis familiaris [2]", "result": -4, "unit": "%"}, {"measurement": "FRP", "setting": "Canis familiaris [3]", "result": "21% and 32% and 15%"}, {"measurement": "APD95", "setting": "Canis familiaris [4]", "result": 21, "unit": "%"}, {"measurement": "Vmax", "setting": "Canis familiaris [5]", "result": -28, "unit": "%"}, {"measurement": "Vmax", "setting": "Canis familiaris [6]", "result": "< 10", "unit": "%"}, {"measurement": "Vmax", "setting": "Canis familiaris [7]", "result": "< 10", "unit": "%"}, {"measurement": "APD95", "setting": "Canis familiaris [8]", "result": -3, "unit": "%"}, {"measurement": "CT", "setting": "Canis familiaris [9]", "result": "<10", "unit": "%"}, {"measurement": "CT", "setting": "Canis familiaris [10]", "result": "<10", "unit": "%"}]}, {"molecule": "CCOC(=O)C(CC1C(=O)C2CCN1CC2)C(=O)c1ccc([N+](=O)[O-])cc1.Cl", "note": "(stereo not given)", "values": [{"measurement": "APD95", "setting": "Canis familiaris [1]", "result": "-12% and 0% and -5%"}, {"measurement": "APD95", "setting": "Canis familiaris [2]", "result": 2, "unit": "%"}, {"measurement": "FRP", "setting": "Canis familiaris [3]", "result": 38, "unit": "%"}, {"measurement": "FRP", "setting": "Canis familiaris [11]", "result": 22, "unit": "%"}, {"measurement": "Vmax", "setting": "Canis familiaris [6]", "result": "< 10", "unit": "%"}, {"measurement": "Vmax", "setting": "Canis familiaris [12]", "result": "-26% and -13% and -18%"}, {"measurement": "Vmax", "setting": "Canis familiaris [13]", "result": -12, "unit": "%"}, {"measurement": "APD95", "setting": "Canis familiaris [14]", "result": "23% and 22%"}, {"measurement": "CT", "setting": "Canis familiaris [9]", "result": "<10", "unit": "%"}, {"measurement": "CT", "setting": "Canis familiaris [10]", "result": "<10", "unit": "%"}, {"measurement": "APD95", "setting": "Canis familiaris [15]", "result": "23% and 22%"}, {"measurement": "FRP", "setting": "Canis familiaris [16]", "result": "22% and 35%"}]}, {"molecule": "CCCCCCC[N+]12CCC(CC1)C(CCc1ccc(Cl)cc1)C2.[Br-]", "note": "(stereo not given)", "values": [{"measurement": "APD95", "setting": "Canis familiaris [17]", "result": 23, "unit": "%"}, {"measurement": "Vmax", "setting": "Canis familiaris [18]", "result": "< 10", "unit": "%"}, {"measurement": "APD95", "setting": "Canis familiaris [19]", "result": 23, "unit": "%"}, {"measurement": "Vmax", "setting": "Canis familiaris [20]", "result": -58, "unit": "%"}, {"measurement": "Vmax", "setting": "Canis familiaris [21]", "result": "< 10", "unit": "%"}, {"measurement": "Vmax", "setting": "Canis familiaris [22]", "result": "< 10", "unit": "%"}, {"measurement": "APD95", "setting": "Canis familiaris [23]", "result": 26, "unit": "%"}, {"measurement": "APD95", "setting": "Canis familiaris [24]", "result": 22, "unit": "%"}]}]}
